Data set [1] can be described thus: Ratio of median survival times for non-survivors at dose 50 mg/kg in exp1. The format is functional. More on the design: unit: %. The procedure, abridged: (§1)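 Mice were inoculated ip with 10^6 P388 leukemia cells on day 0. Groups of six (occasionally five) were dosed ip qd on days 1–5 with fresh suspensions; 30 mice served as untreated controls. Deaths were recorded daily up to day 60. T/C% compares the median survival of treated non-survivors (<60 days) with the control median. Medians used grouped data when there were no 30-day survivors, otherwise ungrouped data. t = toxic.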

In data set [2] the test system is Mus musculus. Briefly: Mortality by day 5 expressed as number of mice died to the total treated at dose 200 mg/kg in exp1; 5/6. The format is ADME, organism-based. The arrangement: dose 200 mg/kg. The following applies: in vivo.
The subject of data set [3] is Mus musculus. Briefly: Change in weight by day 5, obtained by subtracting treated groups of animals minus control groups of animals at dose 100 mg/kg in exp1. In kind it is functional. The procedure, abridged:
(§2)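 Mice were inoculated ip with 10^6 P388 leukemia cells on day 0, when treated and control mice weighed 19–22 g. Treatment was given ip once daily on days 1–5, within about 5 min of preparing the solution or suspension. Groups of six (occasionally five) were treated, with 30 untreated inoculated mice as controls. The day-5 weight change is the mean treated change minus the mean control change.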

The test system of data set [4] is Mus musculus. Briefly: Median survival time of the treated control groups, in which there are no 30-day survivors at dose 50 mg/kg in exp1. In kind it is functional.
The subject of data set [5] is Mus musculus. Briefly: Median survival time of the untreated control groups, in which there are no 30-day survivors at dose 200 mg/kg in exp1. The format is functional.
The test system of data set [6] is Mus musculus. Briefly: Median survival time of the treated control groups, in which there are no 30-day survivors at dose 100 mg/kg in exp1. The format is functional.
Data set [7] is described as follows: Ratio of median survival times for non-survivors at dose 200 mg/kg in exp1; t= toxic. The format is ADME, organism-based. More on the design: dose 200 mg/kg. To be noted: in vivo. The procedure, abridged: as §1
The subject of data set [8] is Mus musculus. Briefly: Median survival time of the untreated control groups, in which there are no 30-day survivors at dose 50 mg/kg in exp1. The format is functional.
Data set [9] in a line: Ratio of median survival times for non-survivors at dose 100 mg/kg in exp1. In kind it is functional. The arrangement: unit: %. The procedure, abridged:
as §1

The subject of data set [10] is Mus musculus. Briefly: Mortality by day 5 expressed as number of mice died to the total treated at dose 50 mg/kg in exp1; 0/6. The following applies: in vivo. More on the design: dose 50 mg/kg. The format is ADME, organism-based.
The subject of data set [11] is Mus musculus. Briefly: Mortality by day 5 expressed as number of mice died to the total treated at dose 100 mg/kg in exp1; 0/6. The following applies: in vivo. The format is ADME, organism-based. The arrangement: dose 100 mg/kg.
Data set [12] relates to Mus musculus. Briefly: Change in weight by day 5, obtained by subtracting treated groups of animals minus control groups of animals at dose 50 mg/kg in exp1. In kind it is functional. The procedure, abridged: as §2
For data set [13], the system named is Mus musculus. Briefly: Median survival time of the untreated control groups, in which there are no 30-day survivors at dose 100 mg/kg in exp1. The format is functional.

Structures are written as SMILES.

As for `O=S(=O)(CCl)OCCBr`, the Ratio is on record as 110 in data set [1], “Toxic” in data set [7] and 114 in data set [9]. The Mortality turned out to be 5 in the data set on Mus musculus [2], 0 in the data set on Mus musculus [10] and 0 in the data set on Mus musculus [11]. Further, the Change in weight in the data set on Mus musculus [3] was -1.5; with Mus musculus [12] it was -0.5. For the same molecule, the Median survival time in the data set with Mus musculus [4] worked out at 12.3; with Mus musculus [5] it was 11.1; in the data set with Mus musculus [6] it was 12.7; with Mus musculus [8] it was 11.1; with Mus musculus [13], 11.1.

The values above are taken from ChEMBL document CHEMBL1122744, “2-Chloroethyl (methylsulfonyl)methanesulfonate and related (methylsulfonyl)methanesulfonates. Antineoplastic activity in vivo” (J Med Chem, 1984).
